{"source": "paper PMC4201344", "about": "(ACS Chemical Biology, 2014)", "format_in_all_cases": "cell-based, C. elegans", "key": {"GluClβ T6′S, T203A/Y206F": {"target": "T1, GluClβ T6′S, T203A/Y206F (Caenorhabditis elegans, UniProt Q17328, T229A/T283S/Y232F)", "T1 sequence (Q17328 23-434 T229A/Y232F/T283S)": "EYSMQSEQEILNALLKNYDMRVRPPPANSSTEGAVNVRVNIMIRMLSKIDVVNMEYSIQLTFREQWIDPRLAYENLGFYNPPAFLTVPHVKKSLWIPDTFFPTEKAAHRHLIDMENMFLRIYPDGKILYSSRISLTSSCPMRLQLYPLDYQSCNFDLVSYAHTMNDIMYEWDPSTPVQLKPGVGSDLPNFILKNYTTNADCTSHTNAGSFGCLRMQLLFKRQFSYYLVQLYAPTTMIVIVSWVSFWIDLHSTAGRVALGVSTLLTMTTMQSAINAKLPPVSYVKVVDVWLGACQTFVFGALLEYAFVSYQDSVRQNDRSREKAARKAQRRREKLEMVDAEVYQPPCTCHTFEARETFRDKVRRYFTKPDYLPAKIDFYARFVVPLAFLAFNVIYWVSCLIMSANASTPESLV", "test": "two-electrode voltage clamp, Xenopus laevis oocytes"}, "GluClβ T6′S, Y206A": {"target": "GluClβ T6′S, Y206A (Caenorhabditis elegans, UniProt Q17328, T283S/Y232A)", "sequence (Q17328 23-434 Y232A/T283S)": "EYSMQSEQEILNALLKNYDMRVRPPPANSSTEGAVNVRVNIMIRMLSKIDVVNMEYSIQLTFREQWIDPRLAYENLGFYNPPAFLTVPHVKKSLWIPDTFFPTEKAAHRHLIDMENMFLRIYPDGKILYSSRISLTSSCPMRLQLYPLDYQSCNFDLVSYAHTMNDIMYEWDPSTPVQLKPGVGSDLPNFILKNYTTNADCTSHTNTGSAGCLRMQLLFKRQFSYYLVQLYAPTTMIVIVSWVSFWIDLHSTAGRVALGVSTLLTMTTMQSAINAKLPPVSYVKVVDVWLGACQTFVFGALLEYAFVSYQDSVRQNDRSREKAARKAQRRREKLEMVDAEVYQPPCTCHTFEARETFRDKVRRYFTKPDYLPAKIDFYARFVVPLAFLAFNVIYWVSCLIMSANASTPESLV", "test": "two-electrode voltage clamp, Xenopus laevis oocytes", "details": "glutamate", "in_short": "(§1)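 C. elegans GluClβ (mammalian codon-optimised) in pGEMhe, mutated by QuikChange; T7 mRNA. […] Voltage clamp at −60 mV in Ca-free ND96, pH 7.5. […] Peak currents taken from baseline, normalised, averaged per concentration, and fit to Hill equation (EC50, nH).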"}, "GluClβ A2′S": {"target": "T2, GluClβ A2′S (Caenorhabditis elegans, UniProt Q17328, A279S)", "T2 sequence (Q17328 23-434 A279S)": "T1 sequence (Q17328 23-434 T229A/Y232F/T283S) with A207T, F210Y, A257S, S261T", "test": "two-electrode voltage clamp, Xenopus laevis oocytes", "details": "glutamate"}, "GluClβ T6′S, S126A": {"target": "GluClβ T6′S, S126A (Caenorhabditis elegans, UniProt Q17328, S152A/T283S)", "sequence (Q17328 23-434 S152A/T283S)": "as the sequence (Q17328 23-434 Y232A/T283S) above, with S130A, A210Y counted along it", "test": "two-electrode voltage clamp, Xenopus laevis oocytes", "details": "glutamate"}, "[1]": {"target": "T3, GluClβ with α signal peptide, T6′S, Y156F (Caenorhabditis elegans, UniProt Q17328, T283S/Y182F)", "T3 sequence (Q17328 23-434 Y182F/T283S)": "T1 sequence (Q17328 23-434 T229A/Y232F/T283S) with Y160F, A207T, F210Y", "test": "two-electrode voltage clamp, Xenopus laevis oocytes", "details": "glutamate", "in_short": "as §1"}, "[2]": {"tested_on": "GluClβ homomeric receptor, wild type", "test": "two-electrode voltage clamp, Xenopus laevis oocytes", "details": "high expressing mutants of GluClβ"}, "[3]": {"target": "GluClβ homomeric receptor, wild type (Caenorhabditis elegans, UniProt Q17328)", "sequence (Q17328 23-434)": "as the sequence (Q17328 23-434 Y232A/T283S) above, with A210Y, S261T counted along it", "test": "two-electrode voltage clamp, Xenopus laevis oocytes", "details": "glutamate"}, "GluClβ T6′S, S126A/Y156F": {"target": "GluClβ T6′S, S126A/Y156F (Caenorhabditis elegans, UniProt Q17328, S152A/T283S/Y182F)", "sequence (Q17328 23-434 S152A/Y182F/T283S)": "as the sequence (Q17328 23-434 Y232A/T283S) above, with S130A, Y160F, A210Y counted along it", "test": "two-electrode voltage clamp, Xenopus laevis oocytes", "details": "glutamate", "in_short": "as §1"}, "GluClβ T6′S, T203A": {"target": "GluClβ T6′S, T203A (Caenorhabditis elegans, UniProt Q17328, T229A/T283S)", "sequence (Q17328 23-434 T229A/T283S)": "as the sequence (Q17328 23-434 Y232A/T283S) above, with T207A, A210Y counted along it", "test": "two-electrode voltage clamp, Xenopus laevis oocytes", "details": "glutamate"}, "[4]": {"tested_on": "GluClβ with α signal sequence, T6’S, Y206 F2-Phe (3,5-F2–Phe)", "test": "two-electrode voltage clamp, Xenopus laevis oocytes, nonsense suppression", "details": "glutamate; no plateau at 100 mM", "in_short": "(§2)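 Site-specific TAG codon, read by 74mer THG73 tRNA ligated to dCA-acylated amino acid; NVOC removed by 5 min xenon-lamp irradiation just before injection. Oocytes coinjected with 37.5 ng mRNA plus ~1 μg/μL tRNA at 48 and 24 h pre-recording; unacylated 76mer tRNA served as read-through control.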"}, "[5]": {"tested_on": "GluClβ T6′S, Y206TAG Br–Phe", "test": "two-electrode voltage clamp, Xenopus laevis oocytes, nonsense suppression", "details": "glutamate"}, "GluClβ A2′T": {"target": "GluClβ A2′T (Caenorhabditis elegans, UniProt Q17328, A279T)", "sequence (Q17328 23-434 A279T)": "as the sequence (Q17328 23-434 Y232A/T283S) above, with A210Y, A257T, S261T counted along it", "test": "two-electrode voltage clamp, Xenopus laevis oocytes", "details": "glutamate", "in_short": "as §1"}, "[6]": {"tested_on": "GluClβ with α signal peptide, T6′S, Y156TAG Cha", "test": "two-electrode voltage clamp, Xenopus laevis oocytes, nonsense suppression", "details": "glutamate", "in_short": "as §2"}, "GluClβ T6′S, R40E": {"target": "GluClβ T6′S, R40E (Caenorhabditis elegans, UniProt Q17328, R66E/T283S)", "sequence (Q17328 23-434 R66E/T283S)": "as the sequence (Q17328 23-434 Y232A/T283S) above, with R44E, A210Y counted along it", "test": "two-electrode voltage clamp, Xenopus laevis oocytes", "details": "glutamate", "in_short": "as §1"}, "GluClβ T6′S, R40A": {"target": "GluClβ T6′S, R40A (Caenorhabditis elegans, UniProt Q17328, R66A/T283S)", "sequence (Q17328 23-434 R66A/T283S)": "as the sequence (Q17328 23-434 Y232A/T283S) above, with R44A, A210Y counted along it", "test": "two-electrode voltage clamp, Xenopus laevis oocytes", "details": "glutamate"}}, "note": "Substitutions are numbered along the chain they refer to. “Also recorded” adds a separate entry of the source.", "data": [{"molecule": "N[C@@H](CCC(=O)O)C(=O)O", "note": "[glutamate]", "values": [{"measurement": "EC50", "setting": "GluClβ T6′S, T203A/Y206F; glutamate", "value": "210 ± 10", "unit": "µM"}, {"measurement": "Hill", "setting": "GluClβ T6′S, T203A/Y206F; glutamate", "value": "2.2 ± 0.1"}, {"measurement": "Ω", "setting": "GluClβ T6′S, T203A/Y206F; mutant cycle analysis T203A, Y206F", "value": "1/37"}, {"measurement": "ΔΔG", "setting": "GluClβ T6′S, T203A/Y206F; mutant cycle analysis, coupling T203A/Y206F", "value": 2.1, "unit": "kcal/mol"}, {"measurement": "EC50", "setting": "GluClβ T6′S, Y206A", "value": "no response"}, {"measurement": "EC50", "setting": "GluClβ A2′S", "value": "630 ± 10", "unit": "µM"}, {"measurement": "Hill", "setting": "GluClβ A2′S", "value": "2.0 ± 0.1"}, {"measurement": "Imax", "setting": "GluClβ A2′S", "value": "0.6–6 μA"}, {"measurement": "EC50", "setting": "GluClβ T6′S, S126A", "value": "4700 ± 100", "unit": "µM"}, {"measurement": "Hill", "setting": "GluClβ T6′S, S126A", "value": "2.5 ± 0.1"}, {"measurement": "EC50", "setting": "[1]", "value": "15000 ± 1000", "unit": "µM"}, {"measurement": "Hill", "setting": "[1]", "value": "2.3 ± 0.2"}, {"measurement": "Imax", "setting": "[1]", "value": "1–5 μA"}, {"measurement": "concentration at which rapid desensitization occurs", "setting": "[2]", "value": "greater than 100 mM"}, {"measurement": "Hill", "setting": "[3]", "value": "2.5 ± 0.2"}, {"measurement": "EC50", "setting": "GluClβ T6′S, S126A/Y156F", "value": "no response"}, {"measurement": "EC50", "setting": "GluClβ T6′S, T203A", "value": "640 ± 10", "unit": "µM"}, {"measurement": "Hill", "setting": "GluClβ T6′S, T203A", "value": "2.3 ± 0.1"}, {"measurement": "EC50", "setting": "[4]", "value": "> 100000", "unit": "µM"}, {"measurement": "EC50", "setting": "[5]", "value": "980 ± 30", "unit": "µM"}, {"measurement": "Hill", "setting": "[5]", "value": "2.5 ± 0.1"}, {"measurement": "Imax", "setting": "[5]", "value": "0.08–6 μA"}, {"measurement": "EC50", "setting": "GluClβ A2′T", "value": "abolished glutamate-induced currents; also recorded: no response"}, {"measurement": "EC50", "setting": "[6]", "value": "no response"}, {"measurement": "EC50", "setting": "GluClβ T6′S, R40E", "value": "nonfunctional; also recorded: no response"}, {"measurement": "EC50", "setting": "GluClβ T6′S, R40A", "value": "1100 ± 100", "unit": "µM"}, {"measurement": "Hill", "setting": "GluClβ T6′S, R40A", "value": "2.1 ± 0.1"}]}]}
